ALR inh: inhibitors of human sulfhydryl oxidase ALR. P55789. purified ALR, DTT oxidation, H2O2 HRP-luminol luminescence. inhibition, % (no concentration beside the values). 290,000 tested, 3.8% active;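 active = mean replicate inhibition above about 79%, with every replicate also reaching it, limit read from the data; inconclusive = only one of the two criteria met; inactive = mean below limit and not every replicate reaching it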
Target sequence (P55789 whole entry, looked up): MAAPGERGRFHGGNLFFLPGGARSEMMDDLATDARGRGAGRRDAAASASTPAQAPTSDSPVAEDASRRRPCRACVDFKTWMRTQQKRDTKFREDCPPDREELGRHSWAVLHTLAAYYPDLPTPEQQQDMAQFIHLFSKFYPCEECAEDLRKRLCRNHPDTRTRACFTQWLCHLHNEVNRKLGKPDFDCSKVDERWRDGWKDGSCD
PHOSPHO1 inh: inhibitors of human PHOSPHO1 phosphatase | recombinant PHOSPHO1, absorbance phosphatase assay | AID 1565 | inhibition, % at 13.3 µM | 290,000 tested, 1.1% active; in the data active = inhibition above about 60%
Target sequence (Q8TCT1 whole entry, looked up): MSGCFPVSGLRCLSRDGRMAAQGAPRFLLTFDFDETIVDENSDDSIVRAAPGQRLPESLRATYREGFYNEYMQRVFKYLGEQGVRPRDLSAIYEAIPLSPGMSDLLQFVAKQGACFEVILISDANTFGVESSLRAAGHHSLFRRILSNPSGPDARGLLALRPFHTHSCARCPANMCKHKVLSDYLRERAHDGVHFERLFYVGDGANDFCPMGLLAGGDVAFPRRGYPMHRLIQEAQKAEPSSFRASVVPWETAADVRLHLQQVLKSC
HSF1 activator: increases HSF-1 driven luciferase reporter signal; NIH3T3-HGL HSF-1 luciferase reporter, MG132, 8 h; 100% = twice DMSO control signal; 300,000 tested, 1.7% active; activation, % at 9 µM;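 active = mean replicate activation of at least 50% with a set share of replicates each reaching 50%; inconclusive = only one of those two conditions met; inactive = mean below 50% and too few replicates reaching it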;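 note: 0% = median of the neutral control wells and 100% = twice that signal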
AI-2 QS modul: Vibrio harveyi AI-2 quorum sensing modulation; 300,000 tested, 0.4% active; activity change, % at 7.5 µM; Vibrio harveyi JMH597 AI-2 luminescence/OD600 ratio, 9 h; hits give low values; strain lacks LuxN and CqsS sensors; 0 = neutral-control median; AID 2094; in the data active = activity change below about -75%, passing the limit was not always enough; inconclusive = no clear call, values can overlap the other calls;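 note: luminescence divided by OD600 gain over 9 h not by final OD600 alone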
HSF1 inh: HSF1 inhibition; 300,000 tested, 0.77% active; AID 2098; NIH3T3-HGL HSE-luciferase, MG132-induced, luminescence 8 h; hits give low values; activity change, negative = inhibition, % at 7.5 µM (by protocol);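 active = more than half of replicate wells show activity change below -50%, luminescence cut by over half; inconclusive = some wells, but at most half, below -50%; inactive = no replicate well below -50%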;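 note: luciferase reports HSF-1 transcriptional activity via heat shock element; 0% = median of DMSO wells and -100% = zero luminescence signal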
core dimer inh: blocks dimerization of HCV core protein | TR-FRET GST/Flag-core106 dimerization, 1536-well | inhibition, % at 5 µM | 300,000 tested, 0.33% active;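 active = inhibition above the mean of all tested compounds plus 3 SD, set per screening campaign, cut at about 45% in these data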
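assay system = GST-tagged and Flag-tagged HCV core protein residues 1-106 | controls = unlabelled core106 and no-GST-core106 wells | incubation = compound-protein-antibody incubation 4 h at 22.5 °C | probe or stimulus = Eu donor and XL665 acceptor anti-tag antibodies | read-out = % inhibition based on acceptor/donor emission ratio | signal = TR-FRET 671 and 617 nm emission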
The depositor's hits bear a star. In the library only some 6.8% were active in any assay of this set; here they are far more common.

Screening COC(=O)c1ccccc1OCC(=O)N1CCN(c2ccc(F)cc2)CC1 returned ALR inh 36, PHOSPHO1 inh 7, HSF1 activator -16, AI-2 QS modul 9, HSF1 inh -2 and core dimer inh -4.
COc1ccccc1NC(c1cccnc1)c1ccc2cccnc2c1O (configuration not stated) was read as ALR inh -8, PHOSPHO1 inh 63*, HSF1 activator 11, AI-2 QS modul 20, HSF1 inh 13 and core dimer inh -7.
`CC(=NCc1ccncc1)C1=C(O)c2ccccc2C1=O` gave PHOSPHO1 inh 64*.
CCn1c(=O)n(CC(=O)Nc2cc(OC)ccc2OC)c(=O)c2ccccc21 was read as ALR inh 99*, PHOSPHO1 inh 5, HSF1 activator -18, AI-2 QS modul 15, HSF1 inh -4 and core dimer inh -1.
For COc1ccccc1Nc1nnc(SCC(=O)N2CCCC2=O)s1 the results were ALR inh 11, PHOSPHO1 inh 61*, HSF1 activator 5, AI-2 QS modul 15, HSF1 inh 2 and core dimer inh 0.
For COc1ccc(-c2csc(NC(=O)c3ccc(OCC(=O)N4CCOCC4)c(OC)c3)n2)cc1OC the results were ALR inh -12, PHOSPHO1 inh -4, HSF1 activator -25, AI-2 QS modul 11, HSF1 inh -23 and core dimer inh -5.
`O=C(Nc1ccccc1)C1=C(c2ccccc2)S(=O)(=O)CCS1(=O)=O` gave PHOSPHO1 inh 1, HSF1 activator -68, AI-2 QS modul inconclusive and HSF1 inh -62*.
For S=c1nc(-c2ccccc2)oc2c1CCCC2 the results were ALR inh 5, PHOSPHO1 inh -33, HSF1 activator inconclusive, AI-2 QS modul 17, HSF1 inh 20 and core dimer inh -9.
Cc1nnc(SCC(=O)NC(C)(C)C)n1NCc1cccc(Br)c1 was read as ALR inh 0, PHOSPHO1 inh 34, HSF1 activator 37, AI-2 QS modul 12, HSF1 inh 15 and core dimer inh -5.
`OC1=C(O)c2nc3cc(C(F)(F)F)ccc3nc21` gave ALR inh 98*, PHOSPHO1 inh 19, AI-2 QS modul 0, HSF1 inh -12 and core dimer inh -23.
`COc1ccc(C(=O)Cn2c(C(=O)/C=C/c3ccccc3)nc3ccccc32)cc1` gave ALR inh -3, PHOSPHO1 inh 18, HSF1 activator 341*, AI-2 QS modul 23, HSF1 inh 225 and core dimer inh 20.
O=C(CS(=O)(=O)c1cn(Cc2ccc(Cl)cc2)c2ccccc12)N1CCCC1 was read as ALR inh -16, PHOSPHO1 inh -11, HSF1 activator 33, AI-2 QS modul 1, HSF1 inh 12 and core dimer inh 16.
For CCOC(=O)/C(C#N)=C/c1cccc([N+](=O)[O-])c1 the results were ALR inh -3, PHOSPHO1 inh 64*, HSF1 activator -2, AI-2 QS modul 3, HSF1 inh -5 and core dimer inh -10.
Screening COc1ccccc1-c1sc2ccccc2c1-c1ccccc1OC returned ALR inh -6.
Cc1cccc(N=Nc2c(N)n[nH]c2N)c1 was read as ALR inh 93*, PHOSPHO1 inh 29, HSF1 activator -1, AI-2 QS modul 17, HSF1 inh -3 and core dimer inh -6.
Cc1ccc2nc(C)cc(C(=O)N/N=C/c3ccncc3)c2c1 was read as ALR inh 2, PHOSPHO1 inh 19, HSF1 activator 3, AI-2 QS modul 20, HSF1 inh -1 and core dimer inh -7.
Screening O=[N+]([O-])c1ccc(CNc2cccc(Cl)c2)s1 returned ALR inh -12, PHOSPHO1 inh 30, HSF1 activator 45, AI-2 QS modul -21, HSF1 inh 13 and core dimer inh 4.
`COc1ccc(/C=C/C(=O)NC(C)C)cc1Br` gave ALR inh 1, PHOSPHO1 inh 4, AI-2 QS modul 1 and core dimer inh 0.
CC1(c2ccccc2Cl)NC(=O)N(CC(=O)Nc2ccc(N3CCOCC3)cc2)C1=O (configuration not stated) was read as ALR inh 31.
For COC(=O)c1ccc(C(=O)OC)c(NC(=O)CN(C)Cc2ccccc2)c1 the results were ALR inh -1, PHOSPHO1 inh -9, HSF1 activator 2, AI-2 QS modul -3, HSF1 inh -7 and core dimer inh 11.
For Cc1ccc(C(=O)N/N=C2\CC3CC=CC23)c(C)c1 (configuration not stated) the results were ALR inh 2, PHOSPHO1 inh 15, HSF1 activator 4, AI-2 QS modul 17, HSF1 inh 14 and core dimer inh -5.
For COc1ccc(C(=O)NCCn2cc(SCC(=O)NCC3CCCO3)c3ccccc32)cc1OC (configuration not stated) the results were ALR inh -18, PHOSPHO1 inh -2, HSF1 activator 10, AI-2 QS modul 12, HSF1 inh -3 and core dimer inh -10.
Screening C=CCN(C(=O)CCc1ccccc1OC)c1nc(-c2ccc(S(C)(=O)=O)cc2)cs1 returned ALR inh 15, PHOSPHO1 inh -18, HSF1 activator 58*, AI-2 QS modul 14, HSF1 inh 15 and core dimer inh -7.
O=C(NNc1ccccc1)C(CCO)C(=O)NNc1ccccc1 was read as ALR inh 98*, PHOSPHO1 inh -11, HSF1 activator 4, AI-2 QS modul 11, HSF1 inh 10 and core dimer inh 1.
`Cc1ccccc1Cn1c(=N)n(CC(O)c2ccco2)c2ccccc21` (configuration not stated) gave ALR inh 1, PHOSPHO1 inh -4, HSF1 activator 1, AI-2 QS modul 17, HSF1 inh 10 and core dimer inh 1.
CC(=O)Nc1ccccc1-c1nnc(SCc2ccccc2Cl)[nH]c1=O was read as ALR inh 99*, PHOSPHO1 inh 24, HSF1 activator 3, AI-2 QS modul 18, HSF1 inh 3 and core dimer inh -3.
For COc1ccc(C)c2sc(N(CCCN(C)C)C(=O)c3ccc(S(=O)(=O)N4CCc5ccccc5C4)cc3)nc12 the results were ALR inh -24, HSF1 activator -44, AI-2 QS modul 5, HSF1 inh inconclusive and core dimer inh -2.
Screening CCN(CC)C(=O)Cn1cc(C(=O)C(=O)NCCCn2ccnc2)c2ccccc21 returned PHOSPHO1 inh 6, HSF1 activator 5, AI-2 QS modul 4, HSF1 inh 4 and core dimer inh 1.

Assay outcomes (PubChem BioAssay)
